Test results as given in the EternaBench riboswitch data.

System: MS2 coat protein
Experiment: apparent Kd, MS2 coat protein; higher = weaker binding; RNA-MaP array; FMN 200 µM where present
In short: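 The titrant was SNAP-549-labelled MS2 coat protein, run from 0.7 or 1.5 nM in doubling steps to 3 µM. It was applied to designs transcribed by stalled E. coli RNA polymerase on Illumina sequencing-chip clusters, without ligand first and then with constant ligand, in 100 mM Tris-HCl pH 7.5, 80 mM KCl, 4 mM MgCl2, BSA, DTT, yeast tRNA and Tween-20. The apparent Kd is the median of filtered per-cluster binding-curve fits, with green signal normalised to red-channel RNA signal and control-cluster median Fmax.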

[1] = designed as: OFF switch for flavin mononucleotide, no ligand
[2] = ligand present: flavin mononucleotide, designed as: OFF switch for flavin mononucleotide
[3] = designed as: ON switch for flavin mononucleotide, no ligand
[4] = ligand present: flavin mononucleotide, designed as: ON switch for flavin mononucleotide

Sequence | apparent Kd [1] [nM] | apparent Kd [2] [nM] | apparent Kd [3] [nM] | apparent Kd [4] [nM]
AAAUAUAAGCGAGGAUAUAUACAUGAGGAUCACCCAUGUCCCAUGUCAUGAGCAUCAGCCAUGUAGUAGAAGGCGCACAUGAGG | 100 | 53.5 | – | –
UCAUUUUACACAGGAUAUAUUCAUAUACAGUUGUUUGGCUCUUACAUGUUAGUAGAAGGGUGCAACAUGAGGAUCACCCAUGUA | – | – | 279 | 274
GUUACCGUAGGAUAUACAUGAGGAUCACCCAUGUACUCAGUCGAUGGAUAAGAGUACUGUAGAAGGGCGCCGGC | 140 | 150 | – | –
UGGUACUAGGGAGGAUAUGGGAAGAUACAUGAGGAUCACCCAUGUUUAAGAAUGCCGAGAGGCAACUAGAAGGCCCUAGGACCU | – | – | 434 | 18.5
UGUCCAUAGCAGAAGGCAUGUCAAAAGACAUGAGGAUCACCCAUGUAAACAUGAGGAUAUGCUAUGGACUAAGAGCGAAAGCUC | 8.57 | 5.66 | – | –
CUUUUGUGAGGAUAUCAGUAGUAAUACAAUAGUAUUACUACUGAGAAGGCACAUGAGGAUCACCCAUGUUUCUC | 42.4 | 121 | – | –
AGAAACUACGAGAAGGACAUGUGGUAAAACGCAAACAUGAGGAUCACCCAUGUAGGAUAUCGUAGUUUCAGGAUCGUGAGAUCA | 589 | 26.9 | – | –
AUAUGGGCUAACAUGAGGAUCACCCAUGUGUUAUACUUAAUAUAGGAUAUGUUUAUACUUUUUGGGCAGAAGGAUGGCCCAUAU | – | – | 67.9 | 68.7
AUCAGCUCGUCAGGAUAUACGUCACUGCGUCAGCGGUGUGGUAAGAUCACAUGAGGAUCACCCAUGUAGAAGGGACGAGCUGAU | 13.6 | 232 | – | –
AUUAUUAAGUUAGGAUAUAGUAAAAUAAUUUAAUUAGAAGGAGCUCACAUGAGGAUCACCCAUGUAAGAGGAUCACCCAUGUAU | 22.3 | 16.5 | – | –
AUAGCUCUCUAGAAGGUCCAACCAGUAUACCAUCAGGUAUAUACGGUAGGGAGGAUAUGGGACAUGAGGAUCACCCAUGUGUAG | – | – | 57.8 | 44.8
AUCAGCUCGUCAGGAUAUACGUCGUGGUAAGAUCACAUGAGGAUCACCCAUGUAGAAGGGACGAGCUGAUAAGCACGAAAGUGC | 745 | 47.1 | – | –
CUGAAUAGAGGAUAUUGUACUGCUGACAUGAGGAUCACCCAUGUAUGUUAACUCGGCCGUCGAGAAGGCUAACAUA | 42.8 | 26.7 | – | –
GUGUAGUUAGGAUAUGCUGGAAUCUAGCGAAGCUAGGUUCCACAUGAGGAUCACCCAUGUAGAAGGGACUACAC | – | 73 | – | –
AAGAAAGAAACGCAGGAUAUGCAAAACAAAACAUGAGGAUCACCCAUGUCAAACAAACAAACAAAGCAGAAGGGCGAAAGAAAGAA | – | – | 23.1 | 16.4
CGCUGGUGACAGCAUCCAUCAAAACAUGAGGAUCACCCAUGUAGAAGGCUGUACGGUUACCGUACAGAGGAUAUACAAUGAUGC | 15.1 | 28.4 | – | –
GCGCGGAACCUAGGAUAUCCGGCAUGGACAGGUGGUAAGUCUCCCACAUGAGGAUCACCCAUGUAGGAGAAGGAGGAUCACGGG | 6.51 | 6.7 | – | –
GGAGGACAUGAGGAUCACCCAUGUGGAUGAUCGCUAGGAUAUGCGUAAAGGAGGAGUGGUGCAGAAGGAGUGGGAU | – | – | 464 | 360
GUAGCAUACAGAGGAUAUUCAAAACCGGAAACGGACAUGAGGAUCACCCAUGUGGCGAAAGCCAGGGAGAAGGCUGAAUGCUAC | – | – | 32.8 | 14.8
AAUAAACUCACAGGAUAUAGCAUCGUCGGUAUGAACUUAAAGACGACGAUGCUAGAAGGGUGACCACAUGAGGAUCACCCAUGU | – | – | 903 | 114
AUAAUUUUAUAUAUCAUAUAAAUCAGAAGGCAUAACAUGAGGAUCACCCAUGUAUAUUAUUGUUAUGAGGAUAUGAUUUAGUUA | 15.8 | 65.5 | – | –
AUGAGGUCAGGAUAUGCAUGGCGGGACUUGCGUCGUGGCGUGCAGAAGGGACAUGAGGAUCACCCAUGUGGAGC | 73.4 | 169 | – | –
CAGUACUGAGGAUAUACAUGAGGAUCACCCAUGUGCUCUAGCUAGGAUACUAGCAUUAGUAGAAGGCAGUACUG | 15 | 136 | – | –
GGCGGCGCGGGCCACCGCAGAACCAGAAGGACAUGAGGAUCACCCAUGUAACAAAACAGGGCGGUGUAGGAUAUGGCAGGCCCG | 41.9 | 89.5 | – | –
UCAUUUAAUACAGGAUAUGUUAGUAUACAGUAGAUUGGUUAUUACAUAAUAACAGAAGGGUAGAACAUGAGGAUCACCCAUGUA | – | – | 265 | 96.2
UUUGUCUGUGUGAGGAUAUACUUUGUUUGGUCGUUGUAGAAGGCACAUGAGGAUCACCCAUGUAUUUUGUUGUG | 28.7 | 31.7 | – | –
UUUGGGAACUCUAUGGGCCGCUACAUGAGGAUCACCCAUGUGCAGGAUAUAGGCGUUACUACCACCUAGAAGGGCACAGAAUGA | 32.5 | 47.6 | – | –
CCGGAAUCCUAGGAUAUGCUAGACGAUAGUCUAGCAGAAGGAGGAACAUGAGGAUCACCCAUGUGUCCUACCGG | 17.2 | 22.1 | – | –

Sequence | apparent Kd [1] [nM] | apparent Kd [2] [nM] | apparent Kd [3] [nM] | apparent Kd [4] [nM]
GGGAUUAAGGCAGGAUAUCCGGGUUGGCCUCGACAUGAGGAUCACCCAUGUGGAGAAGGGCCGAUUGCCCGUAGGGUGAUCAAG | 274 | 108 | – | –
GUAGCAUACCGAGGAUAUUCACCGGAAAACCGGACAUGAGGAUCACCCAUGUGGCGAAAGCCUUGGGAGAAGGCGGAAUGCUAC | – | – | 135 | 19.9
AAAUAAAUUAGUAUGAUAUCUUCACAUGAGGAUCACCCAUGUCAGGAUAUUUGUCCUAAAAGGACAGAGAAGGGACAUACUAUA | 6.08 | 8.31 | – | –
CCCAGCUAUGUGAGGAUAUUCACAUCGAUGGUAGUGAAGAAGGCACAUGAGGAUCACCCAUGUUGGUUGCCGAU | 19.4 | 28.7 | – | –
AUAAUAAAGGAGGAUAUCGUAUCGGAAACGAUACGAGAAGGUCUAACAUGAGGAUCACCCAUGUUCCUCAAAUA | 43.6 | 68 | – | –
GCGUUGAACGAGAAGGCCACUACAUGAGGAUCACCCAUGUCGUAGAGUAUUGGAGGAUAUCGAUAGGCGUCUCAUGAGGACAUA | 23.6 | 11.6 | – | –
ACUUCCCAGGAGAAGGGACAAGGCGGAGCCCGUACAUGAGGAUCACCCAUGUCAGGAUAUCCAUGCCGGAAGCUAACCCAGUUA | 6.42 | 10.1 | – | –
GCGUCAGAAUUAAUUGUGACAUACAGAAGGCAAAAGUUAGGAUUAGACAUGAGGAUCACCCAUGUUGAGGAUAUGUAGAGAAUC | 9.69 | 8.52 | – | –
GUGUUGUCAGGAUAUCUUACAUAACAAUCGUUGUUACCAUUGGAGAAGGGACAUGAGGAUCACCCAUGUUAUCC | 24.1 | 26.3 | – | –
ACAUGCUGCCGGCAGGAUAUCGCUUGGCGGACAUGAGGAUCACCCAUGUGAGAAAGUCGCGCGCGCGAGAAGGGCCAUGGUAUCAG | – | – | 98.2 | 80
GGACGUCUCGUUUACAUGAGGAUCACCCAUGUCGAUAGACAUGAGGAUAUGGAUCCGAAUCGGAUCCAGAAGGCAUGGACGUCC | – | – | 486 | 35
AUUCCCGGUGUUAGGAUAUCCAACGCCCACGCGAUGGAGAAGGGACAUGAGGAUCACCCAUGUAGAGCUGCAUC | 14.3 | 14.5 | – | –
GAAGGCUGGUAGAAGGAUCCUCACAUGAGGAUCACCCAUGUAACAGCGGAUAGGAUAUACCGUCUUUCAUGUUGGUCUCCCUAA | – | – | 461 | 46.5
UGAUCGAGAGAUCUUAGAUUCUGGUAGGAUAUACAUAUAGUAAUAUAGACAUGAGGAUCACCCAUGUAGAAGGACUAGAGUCUA | 6.9 | 8.65 | – | –
GCAGGACAUGAGGAUCACCCAUGUUCAAAAUAUUGAGGAUAUGGAUACGGUAUAUCCGAACCAGAAGGCAACCUGC | – | – | 20.5 | 17.1
AAAAGUAGAGGAUAUACAUGAGGAUCACCCAUGUAGAAAGGAAGUGUAUAUAUGGCAUGUAGAAGGCUACAUGA | 32.1 | 34.4 | – | –
GCAGCUAUUAUUAUACAUGAGGAUCACCCAUGUUACAUGUGUAAGGAUAUUGAAGUUUUUAUAAUCAAGAAGGUACUAUGCUGC | – | – | 14.4 | 9.33
GGGCCCGAGGUGAGGAUAUUGUGCAUGGCGAGUGACAAGAAGGUACAUGAGGAUCACCCAUGUGAUACCGACCU | 451 | 371 | – | –
UUACCUCAUGAGAAGGACAUGAGGAUCACCCAUGUAGGAUAUCGUGGGAGACUGGUAUUGAAUCUUCGGAUUCAAUACCAGUCU | – | – | 375 | 29.7
AGCUGUGGCCGAGGAUAUCUAACAAUCCUAACCGAAAUAUAAUCGGACAUGAGGAUCACCCAUGUAGAGAAGGCGGUCUCAGCA | 92.4 | 237 | – | –
AGUGAGCAGACAGGAUAUCCACUCAGGUCUGAGUCAACGACAUGAGGAUCACCCAUGUCCUAAAAGGAGAAGGGUCAUGGUCGU | – | – | 198 | 107
AGAUAACACCAGAAGGACAUGAGGAUCACCCAUGUAGGAUAUGGGCAUCACUCGAGAAAGAUACGACCAAAAGGACACGCGAUC | – | – | 85 | 10.3
GGGAAGGUUAGAGGAUAUAUUGUGUGUGAGAGAAUAGAAGGCUAAACAUGAGACACACACAUGAGGAUCACCCAUGUUAUGUUU | – | – | 147 | 91
CGAUAUAUGAAGGGCGAAAGCCCACAUGAGGAUCACCCAUGUAGAAGGCGAUCCGCAACGCGGAUCGAGGAUAUAUAGUAUACA | 9.48 | 10.4 | – | –
UGGUCAUGAUCAGGAUAUUAACAUGGGCUACAUUAAGAAGGGAUAGUGAGAUACGAACUGAAACAUGAGGAUCACCCAUGUGUU | – | – | 170 | 107
CGCCAUCCCGGUGGCGUGAGGAUACCAGAAGGGACGAUCUCACAUGAGGAUCACCCAUGUUAUAGUCAGGAUAUGGGUUCAUCA | – | – | 88.5 | 12.3
CAUUAACAUGAGGAUCACCCAUGUGAGGAUAUGAUAUUACUAGGACGGCUGUAAUCAAUCAGAAGGCACAUCUU | 20.4 | 44.5 | – | –
